Measurements published in ChEMBL document CHEMBL1764956, “Inhibitory effects of Mannich bases of heterocyclic chalcones on NO production by activated RAW 264.7 macrophages and superoxide anion generation and elastase release by activated human neutrophils” (Bioorg Med Chem, 2011).

Experiments:
[1] = system: Neutrophil; assay: Inhibition of FMLP/CB-stimulated elastase release in human neutrophils treated for 5 mins before FMLP/CB challenge using MeO-Suc-Ala-Ala-Pro-Val-p-nitroanilide as a substrate; type: functional, cell-based
How it was run: (§1)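 Human neutrophils (6×10^5/ml) with 100 µM MeO-Suc-Ala-Ala-Pro-Val-p-nitroanilide, equilibrated 37 °C 2 min, drug 5 min, then activated by 100 nM FMLP plus 0.5 µg/ml cytochalasin B. Absorbance at 405 nm monitored continuously. Expressed as % of release in drug-free FMLP/CB control. Mean ± S.E.M., n = 3–4; IC50 = 50% inhibition.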

[2] = system: Neutrophil; assay: Inhibition of FMLP/CB-stimulated superoxide anion generation in human neutrophils treated for 5 mins before FMLP and CB challenge for 10 mins and 3 mins respectively by spectrophotometer analysis; type: functional, cell-based
How it was run: (§2)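 Human neutrophils in Ca2+-free HBSS pH 7.4 plus 0.5 mg/ml ferricytochrome c and 1 mM Ca2+. Equilibrated 37 °C 2 min, drug 5 min, cytochalasin B (1 µg/ml) 3 min, then 100 nM FMLP 10 min. SOD-inhibitable ferricytochrome c reduction followed at 550 nm with stirring. Mean ± S.E.M., n = 3–4; IC50 = 50% inhibition.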

[3] = system: RAW264.7; assay: Inhibition of LPS/IFNgamma-induced NO production in mouse RAW264.7 cells after 24 hrs by Griess reagent method; type: functional, cell-based; conditions: RAW264.7, 24 h
How it was run: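 RAW 264.7 cells grown to confluence in 96-well plates (~200,000 cells/well), then given fresh medium with LPS (1 µg mL-1) plus IFN-γ (50 U mL-1); compounds added together with stimulus. Nitrite in medium read at 24 h: Griess reagent (1% sulfanilamide, 0.1% naphthylenediamine, 5% phosphoric acid), OD550, against sodium nitrite standards made in medium. IC50 = 50% inhibition.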

[4] = system: RAW264.7; assay: Cytotoxicity against mouse RAW264.7 cells assessed as cell viability after 4 hrs by MTT assay; type: cell-based; conditions: RAW264.7, 4 h
How it was run: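 RAW 264.7 macrophages (ATCC) grown in DMEM with 10% heat-inactivated FCS and penicillin/streptomycin at 37 °C, 5% CO2, in 96-well plates. Cells incubated with MTT (5 mg mL-1) for 4 h at 37 °C. Formazan dissolved in acid-SDS. Viability taken from mitochondria-dependent MTT reduction.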

[5] = system: Neutrophil; assay: Inhibition of FMLP/CB-stimulated superoxide anion generation in human neutrophils at 30 uM treated for 5 mins before FMLP and CB challenge for 10 mins and 3 mins respectively by spectrophotometer analysis relative to control; type: functional; how it was run: as §2
[6] = system: Neutrophil; assay: Inhibition of FMLP/CB-stimulated elastase release in human neutrophils at 30 uM treated for 5 mins before FMLP/CB challenge using MeO-Suc-Ala-Ala-Pro-Val-p-nitroanilide as a substrate relative to control; type: functional; how it was run: as §1
[7] = system: Neutrophil; assay: Inhibition of FLMP-stimulated Ca2+ mobilization in human neutrophils assessed as maximum intracellular Ca2+ concentration at 10 uM treated for 5 mins before stimulation by fluo-3 AM-based spectrofluorometry; type: functional
How it was run: (§3)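 Human neutrophils (dextran sedimentation, Ficoll Hypaque, hypotonic erythrocyte lysis; >98% viable) loaded with 2 µM fluo-3 AM, 37 °C, 45 min, washed, 3×10^6 cells/ml in Ca2+-free HBSS. Stimulated with 0.1 µM FMLP with 1 mM Ca2+, 37 °C, stirring; ex 488/em 520 nm. [Ca2+]i = Kd[(F−Fmin)/(Fmax−F)], Fmax with 0.05% Triton X-100, Fmin with 20 mM EGTA. Mean ± SEM.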

[8] = system: Neutrophil; assay: Inhibition of FLMP-stimulated Ca2+ mobilization in human neutrophils assessed as time required to decrease half of Ca2+ at 10 uM treated for 5 mins before FLMP challenge by fluo-3 AM-based spectrofluorometry; type: functional, cell-based; how it was run: as §3

| Compound | IC50 [1] | IC50 [2] | IC50 [3] | IC50 [4] | inhibition at 30 µM [5] | inhibition at 30 µM [6] | Activity [7] | T1/2 [8] |
| --- | --- | --- | --- | --- | --- | --- | --- | --- |
| COc1cc(O)c(C(=O)/C=C/c2cccnc2)cc1CN1CCOCC1 | 4.52 µM | 2.65 µM | 11.8 µM | 2810 µM | – | – | – | – |
| O=C(/C=C/c1ccccc1)c1cccc(O)c1CN1CCOCC1 | 5.19 µM | 2.81 µM | 2.3 µM | 9.95 µM | – | – | – | – |
| CCOc1cc(O)c(C(=O)/C=C/c2ccco2)cc1CN1CCOCC1 | – | – | 16.5 µM | 16.9 µM | 39.9% | – | – | – |
| COc1ccc(/C=C/C(=O)c2cccnc2)c(CN2CCCCC2)c1O | 20.1 µM | 13 µM | – | – | – | – | – | – |
| Cc1ccc(/C=C/C(=O)c2ccc(O)c(CN3CCOCC3)c2)o1 | – | 25.6 µM | 1.28 µM | 0.006 µM | – | – | – | – |
| O=C(/C=C/c1cccs1)c1ccc(O)c(CN2CCOCC2)c1 | – | 25.4 µM | 0.47 µM | 6830 µM | – | 19.3% | – | – |
| O=S(=O)(F)Cc1ccccc1 [PHENYLMETHYLSULFONYLFLUORIDE] | 95 µM | – | – | – | – | – | – | – |
| COc1cc(O)c(C(=O)/C=C/c2cccs2)cc1CN1CCOCC1 | – | 10.2 µM | 3.61 µM | 148 µM | – | – | – | – |
| Cc1ccsc1/C=C/C(=O)c1cccc(O)c1CN1CCOCC1 | 18.6 µM | 9.6 µM | 3.39 µM | 182 µM | – | – | – | – |
| CCOc1cc(O)c(C(=O)/C=C/c2ccccc2)cc1CN1CCOCC1 | – | 3.35 µM | 0.29 µM | 1.6 µM | – | – | – | – |
| COc1ccc(/C=C/C(=O)c2cccs2)c(CN2CCCCC2)c1O | – | 8.32 µM | – | – | – | – | – | – |
| O=C(/C=C/c1ccco1)c1cccc(O)c1CN1CCOCC1 | – | 18.2 µM | 2.5 µM | 17.2 µM | – | 39.7% | – | – |
| O=C(/C=C/c1ccccn1)c1ccc(O)c(CN2CCOCC2)c1 | 20.9 µM | 15.2 µM | 3.41 µM | 6.56 µM | – | – | – | – |
| CC(C)Oc1ccc(C(=O)/C=C/c2cccs2)c(O)c1CN1CCOCC1 | – | 3.39 µM | 2.21 µM | 34 µM | – | – | – | – |
| CCOc1cc(O)c(C(=O)/C=C/c2cccnc2)cc1CN1CCOCC1 | 3.48 µM | 2.42 µM | 15.4 µM | 4.46 µM | – | – | – | – |
| O=C(/C=C/c1ccccc1)c1ccc(O)c(CN2CCOCC2)c1 | – | 16.6 µM | 15.6 µM | 35 µM | – | 9.32% | – | – |
| COc1ccccc1OC(=O)CNC(=O)Cc1ccc(C(=O)c2ccc(C)cc2)n1C [AMTOLMETIN GUACIL] | – | – | 51.3 µM | – | – | – | – | – |
| O=C(/C=C/c1ccccn1)c1ccc(O)c(CN2CCOCC2)c1O | 21.2 µM | 12.6 µM | 1.73 µM | 11.4 µM | – | – | – | – |
| O=C(/C=C/c1ccco1)c1ccc(O)c(CN2CCOCC2)c1 | – | – | 0.16 µM | 10 µM | 27.4% | – | 276.51 nM | 28.1 s |
| O=C(/C=C/c1ccccn1)c1ccc(CN2CCOCC2)c(O)c1 | 2.47 µM | 2.63 µM | 0.72 µM | 78 µM | – | – | – | – |
| O=C(/C=C/c1cccnc1)c1ccc(CN2CCOCC2)c(O)c1 | 6.66 µM | 5.96 µM | 0.23 µM | – | – | – | – | – |

| Compound | IC50 [1] | IC50 [2] | IC50 [3] | IC50 [4] | inhibition at 30 µM [5] | inhibition at 30 µM [6] | Activity [7] | T1/2 [8] |
| --- | --- | --- | --- | --- | --- | --- | --- | --- |
| O=C(/C=C/c1ccccn1)c1ccc(CN2CCOCC2)c(O)c1CN1CCOCC1 | 1.44 µM | 1.66 µM | 0.018 µM | 24.3 µM | – | – | – | – |
| COc1cc(O)c(C(=O)/C=C/c2ccco2)cc1CN1CCOCC1 | – | 15.8 µM | 6.06 µM | 1440 µM | – | 17.9% | – | – |
| CCOc1cc(O)c(C(=O)/C=C/c2ccccn2)cc1CN1CCOCC1 | 1.24 µM | 0.89 µM | 15.1 µM | 0.18 µM | – | – | – | – |
| c1ccc2c(c1)[I+]c1ccccc1-2 [DIPHENYLENEIODONIUM] | – | 1.02 µM | – | – | – | – | – | – |
| COc1ccc(/C=C/C(=O)c2cc(CN3CCOCC3)c(OC)cc2O)cc1 | – | 5.77 µM | 3.35 µM | 1860 µM | – | – | – | – |
| O=C(/C=C/c1ccccn1)c1cc(CN2CCOCC2)c(O)c(CN2CCOCC2)c1 | 18.9 µM | 14.8 µM | 2.52 µM | 190 µM | – | – | – | – |
| COc1ccc(/C=C/C(=O)c2ccco2)c(CN2CCCCC2)c1O | – | 4.18 µM | – | – | – | – | – | – |
| O=C(/C=C/c1cccnc1)c1ccc(O)c(CN2CCOCC2)c1 | – | 23.5 µM | 0.82 µM | 53.2 µM | – | 20.4% | – | – |
| Cc1ccsc1/C=C/C(=O)c1ccc(O)c(CN2CCOCC2)c1 | 18.2 µM | 16.4 µM | 1.39 µM | – | – | – | – | – |
| CCOc1cc(O)c(C(=O)/C=C/c2sccc2C)cc1CN1CCOCC1 | – | 19.9 µM | 8.13 µM | 2060 µM | – | – | – | – |
| COc1ccc(/C=C/C(=O)c2cccc(C)c2)c(CN2CCOCC2)c1O | 2.95 µM | 3.16 µM | – | – | – | – | – | – |
| CC(C)=CCOc1ccc(C(=O)/C=C/c2sccc2C)c(O)c1CN1CCOCC1 | – | – | 0.93 µM | 11 µM | 21.5% | – | – | – |
| Cc1ccsc1/C=C/C(=O)c1cc(CN2CCOCC2)c(O)c(CN2CCOCC2)c1 | – | – | 0.44 µM | 56.9 µM | 33.8% | 15.4% | – | – |
| CC(C)Oc1cc(O)c(C(=O)/C=C/c2cccs2)cc1CN1CCOCC1 | – | 19.4 µM | 0.23 µM | 47.7 µM | – | – | – | – |
| O=C(/C=C/c1cccs1)c1cccc(O)c1CN1CCOCC1 | 24.3 µM | 10.5 µM | 2.49 µM | 12.7 µM | – | – | – | – |
| O=C(/C=C/c1ccncc1)c1ccc(O)c(CN2CCOCC2)c1 | 13.7 µM | 8.85 µM | 4.14 µM | 111 µM | – | – | – | – |
| O=C(/C=C/c1ccncc1)c1ccc(CN2CCOCC2)c(O)c1 | 2.28 µM | 1.6 µM | 0.055 µM | 110 µM | – | – | – | – |
| COc1cc(O)c(C(=O)/C=C/c2ccccc2)cc1CN1CCOCC1 | – | 2.86 µM | 0.2 µM | 0.19 µM | – | – | – | – |
| COc1ccc(C(=O)/C=C/c2ccccn2)c(O)c1CN1CCOCC1 | 0.95 µM | 0.68 µM | 1.73 µM | 10.8 µM | – | – | 208.65 nM | 8.43 s |
| CCOc1cc(O)c(C(=O)/C=C/c2ccc(C)o2)cc1CN1CCOCC1 | – | 19.9 µM | 10.5 µM | 91.3 µM | – | – | – | – |
| COc1ccc(/C=C/C(=O)c2ccc(C)cc2)c(CN2CCOCC2)c1O | 6.97 µM | 2.76 µM | – | – | – | – | – | – |
